An excerpt weighted towards active compounds, which were near 1.3% of everything screened.
PAD4 inh: inhibitors of human PAD4; Q9UM07; recombinant PAD4, RCA probe fluorescence polarization; inhibition, % at 6.36 µM; 330,000 tested, 0.41% active;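 active means percent inhibition above a cutoff equal to the mean of all tested compounds plus 3 SD, cut at about 15% in these data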
RBBP9 inhibitor: human RBBP9 hydrolase inhibition | recombinant RBBP9, FP-Rh probe fluorescence polarization | O75884 | 220,000 tested, 0.2% active | inhibition, % at 7.94 µM;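 active means inhibition above the campaign mean of all tested compounds plus 3 SD, cut at about 14% in these data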
Target sequence (O75884 whole entry, looked up): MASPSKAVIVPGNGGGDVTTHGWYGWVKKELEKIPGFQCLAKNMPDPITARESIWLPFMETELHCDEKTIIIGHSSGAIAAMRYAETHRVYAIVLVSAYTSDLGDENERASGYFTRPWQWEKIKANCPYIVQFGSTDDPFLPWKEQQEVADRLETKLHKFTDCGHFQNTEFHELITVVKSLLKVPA
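Measured by: FP readout at 525/598 nm; material: recombinant human RBBP9; also added: Serine-hydrolase probe FP-Rh, 375 nM pre-mixing; medium: Tris buffer pH 8.0, NaCl, Pluronic; replication: one well per compound; doses: one concentration, 7.94 µM nominal, 0.794% DMSO; timing: preincubation 30 min plus labeling 45 min at 25 °C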
LYPLA1 counter: LYPLA1 (human) inhibition in PME1 counter-screen; inhibition, % at 5.9 µM; recombinant LYPLA1, FP-Rh probe fluorescence polarization; 320,000 tested, 0.16% active; O75608;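 active means inhibition above the mean of all tested compounds plus 3 SD, set per campaign, cut at about 14% in these data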;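 further: inhibitors block serine hydrolase probe labeling of LYPLA1 so polarization falls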
Target sequence (O75608 whole entry, looked up): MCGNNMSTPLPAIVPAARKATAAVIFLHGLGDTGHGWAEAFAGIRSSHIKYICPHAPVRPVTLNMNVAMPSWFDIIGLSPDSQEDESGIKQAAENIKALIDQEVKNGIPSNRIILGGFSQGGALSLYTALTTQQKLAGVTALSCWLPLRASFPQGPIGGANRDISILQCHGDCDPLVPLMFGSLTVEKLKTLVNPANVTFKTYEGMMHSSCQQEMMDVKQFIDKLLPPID
Fam108B inh: blocks mouse Fam108B hydrolase in RBBP9 counter-screen; recombinant Fam108B, FP-Rh probe fluorescence polarization; inhibition, % at 9.51 µM; 300,000 tested, 0.33% active;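 active means inhibition above the screen mean inhibition plus 3 SD, computed separately per campaign, cut at about 18% in these data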;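 further: inhibitors lower polarization as less probe binds the enzyme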
LYPLA2 inh: blocks human lysophospholipase 2, a PME1 counter-screen; O95372; recombinant LYPLA2, FP-Rh probe fluorescence polarization; inhibition, % at 5.9 µM; 320,000 tested, 0.38% active; AID 2177;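 active means inhibition above the screen-wide mean plus 3 SD, limit set per campaign, cut at about 26% in these data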
Target sequence (O95372 whole entry, looked up): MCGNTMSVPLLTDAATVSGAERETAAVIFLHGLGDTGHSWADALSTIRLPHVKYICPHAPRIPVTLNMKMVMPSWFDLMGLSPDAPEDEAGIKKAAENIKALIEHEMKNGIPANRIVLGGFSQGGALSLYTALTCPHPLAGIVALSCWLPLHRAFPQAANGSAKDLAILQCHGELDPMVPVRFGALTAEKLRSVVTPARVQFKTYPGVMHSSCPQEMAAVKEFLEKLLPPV
PME-1 inh: PME-1 (human) inhibition; 320,000 tested, 0.53% active; recombinant PME-1, FP-Rh probe fluorescence polarization; inhibition, % at 5.9 µM;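 active means inhibition above the campaign mean of all compounds plus 3 SD, cut at about 26% in these data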;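 further: competitive labeling of PME-1 active site by serine hydrolase directed probe; inhibitors block probe labeling so polarization falls and inhibition rises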
PAD4 confirm: confirmation of human PAD4 inhibitors; inhibition, % at 6.36 µM; AID 488796; shares compounds with PAD4 inh; recombinant PAD4, RCA probe fluorescence polarization; 1,200 tested, 28% active;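 active means mean inhibition across replicates above the hit cutoff set by the earlier primary screen, cut at about 15% in these data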;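 further: inhibitors block active-site labeling by the probe so polarization falls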
Each line names hits and unclear results; the compound was inactive in the other large screens (follow-up assays come after a bar, where shown).

CN1CCN(S(=O)(=O)c2cccc(C(=O)Nc3sc4c(c3-c3nc5ccccc5[nH]3)CCCC4)c2)CC1	PAD4 inh 19 | PAD4 confirm inactive
O=c1c2cc(F)ccc2sn1-c1ccc(F)cc1	PAD4 inh 30 (no result: RBBP9 inhibitor, Fam108B inh) | PAD4 confirm 25
O=C(O)CCC(=O)Nc1ccc(SSc2ccc(NC(=O)CCC(=O)O)cc2)cc1	PAD4 inh 56 (no result: RBBP9 inhibitor) | PAD4 confirm 50
C=CCN1CN(S(=O)(=O)c2cccc(Cl)c2)c2nc3ccccc3nc21	PAD4 inh 46 (no result: RBBP9 inhibitor) | PAD4 confirm inactive
COc1cc(/C=C/C(=O)OCC(=O)N(C)Cc2ccccc2)cc(OC)c1OC	PAD4 inh 26 (no result: RBBP9 inhibitor, LYPLA1 counter, Fam108B inh, LYPLA2 inh, PME-1 inh) | PAD4 confirm inactive
Cc1[nH]n(-c2ccccc2)c(=O)c1C(c1cccc([N+](=O)[O-])c1)c1c(C)[nH]n(-c2ccccc2)c1=O	PAD4 inh 30 | PAD4 confirm inactive
CCOC(=O)c1ccc(NC(=O)CSc2nc(=O)n(CCN3CCOCC3)c3c2CCC3)cc1	PAD4 inh 17 (no result: RBBP9 inhibitor) | PAD4 confirm inactive
O=C(O)[C@H](Cc1ccccc1)NC(=O)N1CCC(Cc2ccccc2)CC1	PAD4 inh 42 | PAD4 confirm inactive
COc1ccc(/C=C/C(=O)OCC(=O)Nc2ccc3c(c2)OCO3)cc1	none (no result: RBBP9 inhibitor, Fam108B inh)
CC1=NN(c2ccccc2)C(=O)/C1=C\c1cn(CCC#N)nc1-c1ccc(Cl)cc1	PAD4 inh 19 | PAD4 confirm inactive
O=C1c2ccc3c4c(ccc(c24)C(=O)N1c1cccc(O)c1)CC3	none
O=[N+]([O-])c1ccc(C2CCCC/C2=N/OCc2ccc(F)cc2)c([N+](=O)[O-])c1 (stereo not drawn)	none
CCN1c2ccccc2N(C)C1(C)c1ccccc1 (stereo not drawn)	PAD4 inh 20 | PAD4 confirm inactive
Cc1nc([N+](=O)[O-])c(Br)n1CC(=O)c1ccccc1	none
COc1cc(C2C(C#N)=C(N)Oc3n[nH]c(-c4cccnc4)c32)ccc1OCC(N)=O (stereo not drawn)	PAD4 inh 21 | PAD4 confirm inactive
O=C(Nc1cccnc1)c1ccc2c(c1)C(=O)N(Cc1cccnc1)C2=O	none
CCC(C)NC(=O)CSc1ccc(NC(C)=O)cc1 (stereo not drawn)	none
O=C(O)/C=C/C(=O)Nc1ccc(O)cc1	PAD4 inh 60 | PAD4 confirm inactive
Cc1sc2ccc3sccc3c2[n+]1C	PAD4 inh 17 | PAD4 confirm inactive
O=C(NCCCN1CCOCC1)c1ccc(CSc2ccc(Cl)cc2)cc1	none
CCOC(=O)C1=C(C)NC(=S)N(C(C)=O)C1c1ccc(Cl)cc1 (stereo not drawn)	none
N#CCCn1[nH]c(-c2ccccc2)cc1=O	PAD4 inh 51 | PAD4 confirm inactive
COc1cc(C2C(C#N)=C(N)Oc3n[nH]c(-c4cccnc4)c32)cc(Br)c1O (stereo not drawn)	PAD4 inh 21 | PAD4 confirm inactive
CC(=O)N1CC[n+]2c(-c3ccc(Cl)cc3)csc21	PAD4 inh 22 | PAD4 confirm inactive
O=[N+]([O-])c1cc(Br)c(O)c(C=Nc2ccc(N3CCOCC3)cc2)c1	PAD4 inh 54 | PAD4 confirm inactive
CC1CCCN(C(=O)C2CCN(CC(C)c3ccccc3)CC2)C1 (stereo not drawn)	none
Cc1[nH][nH]c(=O)c1C(c1ccc(-c2cccc(C(=O)O)c2)o1)c1c(C)[nH][nH]c1=O	PAD4 inh 33 | PAD4 confirm inactive
CC(=O)NC1=NN(c2ccccc2)C(=O)C1	PAD4 inh 43 | PAD4 confirm inactive
CCOC(=O)c1ccccc1NC(=O)CN(c1ccccc1)S(=O)(=O)N(C)C	none
COc1cc(/C=C2\C(=O)N(c3ccc(NC(C)=O)cc3)N=C2c2ccccc2)ccc1O	PAD4 inh 62 | PAD4 confirm inactive
Cc1cc(=O)[nH]c(NN)n1	PAD4 inh 16 | PAD4 confirm inactive
CCCNC1=C(N(C(C)=O)c2cccc(F)c2)C(=O)c2ccccc2C1=O	PAD4 inh 18 | PAD4 confirm inactive
CC1(C(=O)NC2CCCCCCC2)CCC(=O)N1Cc1cccs1 (stereo not drawn)	none
CCOc1ncccc1C(=O)OCC(=O)NCCCc1ccccc1	none (no result: RBBP9 inhibitor, LYPLA1 counter, Fam108B inh, LYPLA2 inh, PME-1 inh)
O=[N+]([O-])c1ccc(-c2ccc(/C=N/O)o2)cc1	none
O=C(NN=C(Cc1ccccc1)Cc1ccccc1)c1ccccc1F	none
CCOC(=O)[C@H]1[C@H]2COc3cc(OC)ccc3[C@@H]2N2C(=O)c3cc(C)ccc3NC(=O)[C@@]12C	PAD4 inh 16 (no result: RBBP9 inhibitor) | PAD4 confirm inactive
c1ccc(Nc2cc(Nc3ccccc3)[nH]n2)cc1	PAD4 inh 31 | PAD4 confirm inactive
CS(=O)(=O)Cc1ccc(C(=O)Nc2cccc(-c3nc4ccccc4[nH]3)c2)cc1	none (no result: RBBP9 inhibitor)
CCN(CC)S(=O)(=O)c1ccc(N2CCOCC2)c(NC(=O)COc2ccc(OC)cc2)c1	none (no result: RBBP9 inhibitor, Fam108B inh)
C=CCN1C(=O)C(C(C)CC)NC1=S (stereo not drawn)	none
O=C(CCc1ccc(Oc2cc([N+](=O)[O-])cc([N+](=O)[O-])c2)cc1)NC1CCCC1	none
O=C1c2ccccc2NC(c2ccc(-c3ccccc3F)o2)N1O (stereo not drawn)	none (no result: RBBP9 inhibitor, Fam108B inh)
COc1cc(/C=C2\C(=O)N(CCC#N)N=C2C)c(Br)cc1OC(C)C	PAD4 inh 71 | PAD4 confirm inactive
Cc1ccc(C)c(-n2sc3ccc(F)cc3c2=O)c1	PAD4 inh 38 (no result: RBBP9 inhibitor, Fam108B inh) | PAD4 confirm 35
O=C1CCCC(O)=C1N=Nc1c(Cl)cc(Cl)cc1Cl	PAD4 inh 36 | PAD4 confirm inactive
C#CCN(Cc1ccco1)C(=O)c1ccc(OC2CCN(Cc3ccccn3)CC2)cc1	none (no result: RBBP9 inhibitor)
Cc1ccc(C(=O)NC(=S)N2CCN(c3ccc([N+](=O)[O-])cc3)CC2)cc1	none
Cc1ccc(N2C(=O)CSC23C(=O)Nc2ccccc23)cc1 (stereo not drawn)	PAD4 inh 16 | PAD4 confirm 19
C[C@H]1NC(=O)[C@@]2(C)[C@H](c3ccccc3)[C@H]3COc4ccccc4[C@@H]3N2C1=O	none (no result: RBBP9 inhibitor, LYPLA1 counter, Fam108B inh, LYPLA2 inh, PME-1 inh)
N#CCSc1nc2cc(C(=O)N3CCC(C(N)=O)CC3)ccc2c2nc3ccccc3n12	PAD4 inh 22 | PAD4 confirm 25
c1ccc(C2Nc3cccc4cccc(c34)N2)cc1	none (no result: RBBP9 inhibitor)
COc1ccccc1N1CCN(C(=O)CCC(=O)N2CCN(c3ccc(F)cc3)CC2)CC1	PAD4 inh 23 (no result: RBBP9 inhibitor) | PAD4 confirm inactive
COc1cc(SC#N)ccc1N=Cc1c(C)[nH]n(-c2cccc3ccccc23)c1=O	PAD4 inh 31 | PAD4 confirm 46
CCN(CC)CCn1c2c(c(SCC(=O)Nc3nc4ccccc4s3)nc1=O)CCC2	PAD4 inh 17 (no result: RBBP9 inhibitor) | PAD4 confirm inactive
Cc1[nH]n(-c2ccccc2)c(=O)c1C(c1ccc(C(=O)O)cc1)c1c(C)[nH]n(-c2ccccc2)c1=O	PAD4 inh 73 | PAD4 confirm inactive
O=C(NNc1ccccc1[N+](=O)[O-])Nc1ccc(F)cc1F	none (no result: RBBP9 inhibitor)

Assay outcomes from PubChem BioAssay.
